Results from ChEMBL document CHEMBL1144880, “Identification of phenylisoxazolines as novel and viable antibacterial agents active against Gram-positive pathogens” (J Med Chem, 2003).
≈ marks a conversion by molar mass, not a printed value.

Key:
Mus musculus = assay: In Vivo effective dose required for antibacterial activity in a systemic mouse infection model (SMIM) upon oral administration against Staphylococcus aureus UC9213; format: functional
How it was run: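 Compound was given orally at 1 and 5 h after infection. Deaths were monitored for at least 6 days, and ED50 (dose curing 50% of mice) was calculated by probit analysis.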

Staphylococcus aureus [1] = assay: In vitro minimum inhibitory concentration (MIC) against Staphylococcus aureus UC12673; format: functional
How it was run: (§1)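 MIC determined by standard broth microdilution, defined as the lowest drug concentration (µg/mL) inhibiting visible growth.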

[2] = Harmonic mean apparent terminal disposition half-life [t1/2beta (h)] in Male Sprague-Dawley Rat at dose 48.9 (mg/kg po); format: ADME, organism-based; settings: in vivo, read-out: T1/2 beta (converted)
How it was run: (§2)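 Male Sprague-Dawley rats dosed intravenously or orally. Intact compound measured in plasma by HPLC-UV after protein-precipitation sample preparation. Half-life reported as harmonic mean apparent terminal disposition half-life. Bioavailability is absolute oral bioavailability. Some comparator values are archival data.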

CYP2D6 [3] = biological target: T1, CYP2D6 (Homo sapiens, UniProt P10635); assay: Inhibition of heterologously expressed human Cytochrome P450 2D6 at 10 uM; format: ADME; set-up: scale not given: the % may be the effect or the level left; settings: read-out: Control of P-450 marker
T1 sequence (P10635 whole entry): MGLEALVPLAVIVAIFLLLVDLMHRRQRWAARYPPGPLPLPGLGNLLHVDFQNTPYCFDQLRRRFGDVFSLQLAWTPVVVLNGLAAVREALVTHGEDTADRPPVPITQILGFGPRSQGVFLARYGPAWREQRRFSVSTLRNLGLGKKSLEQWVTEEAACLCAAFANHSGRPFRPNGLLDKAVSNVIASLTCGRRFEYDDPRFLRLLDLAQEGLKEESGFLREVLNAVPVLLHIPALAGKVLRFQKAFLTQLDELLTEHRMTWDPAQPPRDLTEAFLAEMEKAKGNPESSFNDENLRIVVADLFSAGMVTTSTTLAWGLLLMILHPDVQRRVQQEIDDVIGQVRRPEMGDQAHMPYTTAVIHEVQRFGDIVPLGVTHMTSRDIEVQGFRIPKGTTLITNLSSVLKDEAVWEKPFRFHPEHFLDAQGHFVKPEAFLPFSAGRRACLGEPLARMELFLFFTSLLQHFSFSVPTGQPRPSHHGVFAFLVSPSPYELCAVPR
How it was run: (§3)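 Human cDNA-expressed CYP1A2, 2C9, 2D6 and 3A4 microsomes incubated with compound at 10 or 100 µM plus CYP marker substrates. Marker metabolite formation quantified by HPLC with radiochemical detection and expressed as % of control, mean ± SD of triplicates.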

[4] = Plasma clearance in Male Sprague-Dawley Rat (8.98 mg/kg iv); format: ADME, organism-based; how it was run: as §2
Rattus norvegicus = species on record: Rattus norvegicus; assay: Compound was evaluated for metabolic stability via In vitro Rat 5E6 cell at 50 uM concentration; format: functional
[5] = Plasma clearance in Male Sprague-Dawley Rat (48.9 mg/kg po); format: ADME, organism-based; how it was run: as §2
[6] = Cmax value in Male Sprague-Dawley Rat at dose 8.98 (mg/kg iv); format: ADME, organism-based; set-up: dose 8.98 mg/kg, route intravenous; settings: in vivo; how it was run: as §2
Staphylococcus aureus [7] = assay: In vitro minimum inhibitory concentration (MIC) against Staphylococcus aureus UC9213; format: functional; how it was run: as §1
[8] = Volume distribution in Male Sprague-Dawley Rat (8.98 mg/kg iv); format: ADME, organism-based; settings: in vivo, read-out: Vss
How it was run: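 Male Sprague-Dawley rats given the compound intravenously. Intact compound in plasma was measured by HPLC-UV after protein-precipitation sample preparation.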

[9] = Tmax value in Male Sprague-Dawley Rat at dose 48.9 (mg/kg po) [tmax (h)]; format: ADME, organism-based; settings: in vivo; how it was run: as §2
[10] = Harmonic mean apparent terminal disposition half-life [t1/2beta (h)] in Male Sprague-Dawley Rat at dose 8.98 (mg/kg iv); format: ADME, organism-based; settings: in vivo, read-out: T1/2 beta (converted); how it was run: as §2
CYP3A4 [11] = biological target: T2, CYP3A4 (Homo sapiens, UniProt P08684); assay: Inhibition of heterologously expressed human Cytochrome P450 3A4 at 100 uM; format: ADME; set-up: scale not given: the % may be the effect or the level left; settings: read-out: Control of P-450 marker; how it was run: as §3
T2 sequence (P08684 whole entry): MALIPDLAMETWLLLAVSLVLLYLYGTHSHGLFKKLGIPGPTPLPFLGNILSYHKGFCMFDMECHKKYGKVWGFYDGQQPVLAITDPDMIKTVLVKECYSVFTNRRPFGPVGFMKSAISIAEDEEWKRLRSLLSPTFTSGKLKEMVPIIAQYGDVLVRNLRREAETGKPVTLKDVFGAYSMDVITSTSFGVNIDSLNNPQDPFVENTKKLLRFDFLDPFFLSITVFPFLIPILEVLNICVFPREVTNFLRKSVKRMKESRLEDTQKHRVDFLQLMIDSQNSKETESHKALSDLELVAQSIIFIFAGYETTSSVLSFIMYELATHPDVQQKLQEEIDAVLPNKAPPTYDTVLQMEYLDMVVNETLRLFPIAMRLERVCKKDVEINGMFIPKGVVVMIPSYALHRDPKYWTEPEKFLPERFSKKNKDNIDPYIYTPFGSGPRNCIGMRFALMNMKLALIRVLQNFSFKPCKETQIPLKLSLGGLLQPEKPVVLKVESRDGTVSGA

Homo sapiens = species on record: Homo sapiens; assay: Compound was evaluated for metabolic stability via In vitro Human 5E6 cell at 25 uM concentration; format: functional
CYP2C9 [12] = biological target: T3, CYP2C9 (Homo sapiens, UniProt P11712); assay: Inhibition of heterologously expressed human Cytochrome P450 2C9 at 100 uM; format: ADME; set-up: scale not given: the % may be the effect or the level left; settings: read-out: Control of P-450 marker; how it was run: as §3
T3 sequence (P11712 whole entry): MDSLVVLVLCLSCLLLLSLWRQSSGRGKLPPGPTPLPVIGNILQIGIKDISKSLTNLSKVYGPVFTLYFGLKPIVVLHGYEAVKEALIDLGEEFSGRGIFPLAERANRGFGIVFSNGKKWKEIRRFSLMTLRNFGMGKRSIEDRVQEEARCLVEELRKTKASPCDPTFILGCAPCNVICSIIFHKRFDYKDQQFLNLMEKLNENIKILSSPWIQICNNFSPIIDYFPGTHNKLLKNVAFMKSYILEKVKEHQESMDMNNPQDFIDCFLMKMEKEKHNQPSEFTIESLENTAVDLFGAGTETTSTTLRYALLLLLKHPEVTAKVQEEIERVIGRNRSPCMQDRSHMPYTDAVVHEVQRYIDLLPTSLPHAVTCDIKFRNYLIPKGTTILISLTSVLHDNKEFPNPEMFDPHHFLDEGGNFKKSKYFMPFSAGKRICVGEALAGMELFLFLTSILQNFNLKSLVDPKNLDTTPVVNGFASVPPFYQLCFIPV

Moraxella catarrhalis = assay: In vitro minimum inhibitory concentration (MIC) against Moraxella catarrhalis UC30610; format: functional; how it was run: as §1
[13] = Cmax value in Male Sprague-Dawley Rat at dose 48.9 (mg/kg po); format: ADME, organism-based; set-up: dose 48.9 mg/kg, route oral; settings: in vivo; how it was run: as §2
CYP3A4 [14] = biological target: T2, CYP3A4; assay: Inhibition of heterologously expressed human Cytochrome P450 3A4 at 10 uM; format: ADME; set-up: scale not given: the % may be the effect or the level left; settings: read-out: Control of P-450 marker; how it was run: as §3
CYP2C9 [15] = biological target: T3, CYP2C9; assay: Inhibition of heterologously expressed human Cytochrome P450 2C9 at 10 uM; format: ADME; set-up: scale not given: the % may be the effect or the level left; settings: read-out: Control of P-450 marker; how it was run: as §3
[16] = Absolute oral bioavailability in Male Sprague-Dawley Rat (8.98 mg/kg iv); format: ADME, organism-based; settings: in vivo; how it was run: as §2
CYP1A2 [17] = biological target: T4, CYP1A2 (Homo sapiens, UniProt P05177); assay: Inhibition of heterologously expressed human Cytochrome P450 1A2 at 10 uM; format: ADME; set-up: scale not given: the % may be the effect or the level left; settings: read-out: Control of P-450 marker; how it was run: as §3
T4 sequence (P05177 whole entry): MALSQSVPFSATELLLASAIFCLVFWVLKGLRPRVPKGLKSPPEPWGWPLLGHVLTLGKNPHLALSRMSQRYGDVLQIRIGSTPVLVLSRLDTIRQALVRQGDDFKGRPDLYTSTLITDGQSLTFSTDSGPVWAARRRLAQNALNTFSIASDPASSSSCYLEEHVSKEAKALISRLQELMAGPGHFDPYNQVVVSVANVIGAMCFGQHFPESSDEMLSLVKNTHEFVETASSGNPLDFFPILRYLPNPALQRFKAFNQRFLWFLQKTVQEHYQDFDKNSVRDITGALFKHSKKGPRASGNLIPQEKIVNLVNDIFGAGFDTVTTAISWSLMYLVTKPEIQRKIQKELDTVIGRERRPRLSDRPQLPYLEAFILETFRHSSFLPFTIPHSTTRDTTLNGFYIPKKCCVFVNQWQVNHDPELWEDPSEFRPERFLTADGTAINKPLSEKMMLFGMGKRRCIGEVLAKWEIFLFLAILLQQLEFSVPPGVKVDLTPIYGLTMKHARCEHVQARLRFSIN

Enterococcus faecalis = assay: In vitro minimum inhibitory concentration (MIC) against Enterococcus faecalis UC9217; format: functional; how it was run: as §1
Haemophilus influenzae = assay: In vitro minimum inhibitory concentration (MIC) against Haemophilus influenzae UC30063; format: functional; how it was run: as §1
[18] = Absolute oral bioavailability in Male Sprague-Dawley Rat (48.9 mg/kg po); format: ADME, organism-based; settings: in vivo; how it was run: as §2
[19] = system: Staphylococcus epidermidis; assay: In vitro minimum inhibitory concentration (MIC) against Staphylococcus epidermidis UC12084; format: functional; how it was run: as §1
Escherichia coli = assay: In vitro minimum inhibitory concentration (MIC) against Escherichia coli UC6674; format: functional; how it was run: as §1
CYP1A2 [20] = biological target: T4, CYP1A2; assay: Inhibition of heterologously expressed human Cytochrome P450 1A2 at 100 uM; format: ADME; set-up: scale not given: the % may be the effect or the level left; settings: read-out: Control of P-450 marker; how it was run: as §3
CYP2D6 [21] = biological target: T1, CYP2D6; assay: Inhibition of heterologously expressed human Cytochrome P450 2D6 at 100 uM; format: ADME; set-up: scale not given: the % may be the effect or the level left; settings: read-out: Control of P-450 marker; how it was run: as §3
Streptococcus pneumoniae = assay: In vitro minimum inhibitory concentration (MIC) against Streptococcus pneumoniae UC9912; format: functional; how it was run: as §1

In the case of CC(=O)NC[C@H]1CC(c2ccc(N3CCOCC3)c(F)c2)=NO1, the ED50 (Mus musculus) is reported as 16.5 mg/kg, the MIC (Staphylococcus aureus [1]) is reported as 4 µg/mL (≈ 12.4 µM) and the half-life [2] is reported as 36 min. The activity at 10 µM (CYP2D6 [3]) was 101%, the clearance [4] was 12.4 mL/min/kg and the “Remaining at 40 min” value (Rattus norvegicus) was 87%. The CL/F [5] was 8.6 mL/min/kg, the Cmax [6] was 17700 ng/mL and the MIC (Staphylococcus aureus [7]) was 4 µg/mL (≈ 12.4 µM). For the same compound, the Vd [8] was 0.6 L/kg, the Tmax [9] was 192 min and the half-life [10] was 28.2 min. The activity at 100 µM (CYP3A4 [11]) was 92.1%, the “Remaining at 40 min” value (Homo sapiens) was 100% and the activity at 100 µM (CYP2C9 [12]) was 95.8%. It also gave an MIC (Moraxella catarrhalis) of 16 µg/mL (≈ 49.8 µM), a Cmax [13] of 12200 ng/mL and an activity at 10 µM (CYP3A4 [14]) of 88.9%. It also gave an activity at 10 µM (CYP2C9 [15]) of 92.1%, a bioavailability [16] of 100% and an activity at 10 µM (CYP1A2 [17]) of 100%. For the same compound, the MIC (Enterococcus faecalis) was 8 µg/mL (≈ 24.9 µM), the MIC (Haemophilus influenzae) was > 16 µg/mL and the bioavailability [18] was 143%. For the same compound, the MIC [19] was 2 µg/mL (≈ 6.22 µM), the MIC (Escherichia coli) was > 16 µg/mL and the activity at 100 µM (CYP1A2 [20]) was 102%. It also gave an activity at 100 µM (CYP2D6 [21]) of 103% and an MIC (Streptococcus pneumoniae) of 1 µg/mL (≈ 3.11 µM).
